# Screens (PubChem BioAssay)
# CAL PDZ FP-1 = inhibitors of human CAL PDZ peptide binding | Q9HD26 | purified CAL PDZ, TMR-peptide fluorescence polarization, 1 h | inhibition, % at 20 µM | 330,000 compounds, 0.02% hits | AID 504414;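 active = highest replicate inhibition of at least 40%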
#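 Control set: unlabelled peptide and DMSO controls / Material: purified CerCALP PDZ construct / Timing: 1 h incubation at room temperature before polarization reading / Doses: 20 µM, one dose / Detection: fluorescence polarization (mP)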
# Dyrk1A ADPGlo = inhibitors of rat Dyrk1A kinase. Q63470. ADP-Glo luminescence, NFATc1 peptide. inhibition, % at 12.5 µM. 310,000 compounds, 0.43% hits; in the data active = inhibition above about 50%
# CAL PDZ FP-2 = CAL PDZ (human) peptide binding inhibition. Q9HD26. purified CAL PDZ, TMR-peptide fluorescence polarization, 1 h. inhibition, % at 24.9 µM. 300,000 compounds, 0.92% hits. AID 602252;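 active = mean inhibition of at least 30% with at least half of replicates also reaching 30%; inconclusive = no clear call, values can overlap the other calls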
# ALR H2O2 inh = blocks human ALR sulfhydryl oxidase activity; purified ALR, DTT oxidation, H2O2 HRP-luminol luminescence; AID 485317; inhibition, % (test concentration not listed); 290,000 compounds, 3.8% hits; P55789;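 active = mean replicate inhibition above about 79%, with every replicate also reaching it, limit read from the data; inconclusive = only one of the two criteria met; inactive = mean below limit and not every replicate reaching it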
# Target sequence (P55789 whole entry, looked up): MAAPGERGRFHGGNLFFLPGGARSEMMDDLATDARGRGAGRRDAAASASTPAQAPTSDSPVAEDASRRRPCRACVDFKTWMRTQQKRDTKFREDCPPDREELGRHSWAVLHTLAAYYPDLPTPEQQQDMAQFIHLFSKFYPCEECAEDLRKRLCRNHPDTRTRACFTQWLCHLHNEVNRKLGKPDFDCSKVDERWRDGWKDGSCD
# Rtt109 Vps75 = C. albicans Rtt109 histone acetyltransferase inhibition | purified Rtt109/Vps75, ThioGlo CoA-SH fluorescence, 4 h | inhibition, % at 34.9 µM | AID 540336 | 330,000 compounds, 0.16% hits;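 active = inhibition of at least 50% in every replicate; inconclusive = best replicate reaches 50% inhibition but some replicates fall short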
# Target sequence (Q5AAJ8 whole entry, looked up): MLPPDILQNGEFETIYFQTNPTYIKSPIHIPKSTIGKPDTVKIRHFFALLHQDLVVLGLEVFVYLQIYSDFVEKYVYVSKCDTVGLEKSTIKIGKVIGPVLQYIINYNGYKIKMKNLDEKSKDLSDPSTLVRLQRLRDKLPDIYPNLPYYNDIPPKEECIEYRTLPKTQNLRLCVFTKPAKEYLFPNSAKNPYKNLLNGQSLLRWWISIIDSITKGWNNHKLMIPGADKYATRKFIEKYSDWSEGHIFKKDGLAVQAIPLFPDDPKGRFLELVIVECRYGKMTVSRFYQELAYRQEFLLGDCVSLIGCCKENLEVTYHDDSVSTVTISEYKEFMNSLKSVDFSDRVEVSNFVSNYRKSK
# A number is an active result; . = inactive; ? = inconclusive; / = not tested or not shown; + = active, no number. In the library only some 4.3% were active in any assay of this set; here they are far more common.
SMILES,CAL PDZ FP-1,Dyrk1A ADPGlo,CAL PDZ FP-2,ALR H2O2 inh,Rtt109 Vps75
COCCCn1c(SCC(=O)c2ccccc2)nc2ccccc2c1=O,.,.,.,.,.
COc1ccc(NC2CCCN(C(=O)c3cc(C)nc4cc(F)ccc34)C2)cc1 (centres undefined),.,.,.,99,.
Cc1ccc(S(=O)(=O)Nc2ccc(-n3cnnn3)cc2)c(C)c1,.,.,.,/,.
COc1ccc(Cl)cc1C(=O)CSc1nc(N)cc(N)n1,.,.,.,94,.
O=S(=O)(Cc1ccccc1)N=Nc1c(O)[nH]c2ccc(Br)cc12,.,.,81.5,.,.
Cc1cc(C)c(S(=O)(=O)Nc2ccc(N(C)C)cc2)c(C)c1-n1cnnn1,.,.,.,99.0,.
CC1CCC(NC(=O)CCNS(=O)(=O)c2ccc3c(c2)CCC(=O)N3)CC1 (centres undefined),.,.,.,.,?
O=C(Nc1ccccc1)c1ccc(CN2CCc3ccccc3C2)cc1,.,.,.,.,.
O=[N+]([O-])c1ccc(CSc2ncnc3ccccc23)cc1,.,.,.,99,.
CCOC(=O)N1CCC(Nc2cccc(SC)c2)CC1,.,.,.,97,.
O=C(Nc1ccc(SC(F)F)cc1)c1ccc(F)cc1,.,.,/,.,.
CCC(CC)c1nnc(NC(=O)c2c(-c3ccccc3)noc2C)s1,.,.,/,78,.
COC(=O)c1ccc(NC(=O)CN2CCN(c3ccccc3)CC2)cc1,.,.,.,92,.
COc1ccc(/C=N/N2CCN(c3ccccc3OC)CC2)cc1OC,.,.,.,.,.
CCCn1c(C2CC(=O)N(c3ccc(C)cc3)C2)nc2ccccc21 (centres undefined),.,.,.,.,.
S=c1[nH]nc(-c2ccncc2)n1CC1CCCO1 (centres undefined),.,.,.,93,.
Cc1csc(NC(=O)Cc2coc3cc(C)c(C(C)C)cc23)n1,.,.,.,89,.
O=c1[nH]c(/C=C\c2ccc(O)c(Cl)c2)nc(O)c1[N+](=O)[O-],.,.,.,.,.
NC(=S)NNC(=S)Nc1ccccc1,/,.,.,97,.
CN(C)c1ccc(C(=O)N2CCCC2)cc1,.,.,.,98.4,/
Cc1csc(NC(=O)c2oc3ccccc3c2C)n1,.,.,.,.,.
Cc1cc(O)cc(C)c1NS(=O)(=O)c1ccc2ccccc2c1,.,.,.,79,.
COC(=O)/C(=C/c1c[nH]c2ccccc12)NC(C)=O,.,.,.,.,.
CC(C)N(c1ccccc1)c1ccc(NC(=S)NCCN(C)C)cc1,.,.,/,99,.
COC(=O)c1cccc(NC(=O)CSc2nc(=O)cc(N)n2-c2ccccc2)c1,.,.,/,98.4,.
SMILES,CAL PDZ FP-1,Dyrk1A ADPGlo,CAL PDZ FP-2,ALR H2O2 inh,Rtt109 Vps75
O=C(O)C1CSC(c2ccccc2Cl)N1C(=O)c1ccc(Cl)cc1 (centres undefined),.,.,.,/,.
O=C(c1cccs1)N1CCN(c2ccc(Cl)cc2)CC1,.,.,.,96,.
CCc1ccc(OC)c(-c2csc(N)n2)c1,.,.,.,98,.
CCn1c(CC(=O)Nc2ccccc2F)nnc1SCC(=O)NC1CCCC1,.,.,.,.,.
O=C1CC(SCc2nc3ccccc3[nH]2)C(=O)N1c1cccc(Cl)c1 (centres undefined),.,.,.,98,.
O=C(CSc1n[nH]c(-c2ccccc2F)n1)Nc1cc(F)ccc1F,.,/,.,.,.
CCC(CO)Oc1cc(NC(=O)c2cccc(Cl)c2)c2ncn(C(C)C)c2c1 (centres undefined),.,.,.,.,.
CC1CCC2(CC1)NC(=O)N(CC(=O)Nc1ccc3c(c1)OCCO3)C2=O (centres undefined),.,.,.,.,.
Cc1ccc(S(=O)(=O)N2CC(O)CC2C(=O)OCC(=O)c2ccccc2Cl)cc1C (centres undefined),.,.,.,/,.
O=C(CNS(=O)(=O)c1ccc2ccccc2c1)OCc1csc(-c2ccccc2)n1,.,.,.,98.6,.
Cc1ccc(S(=O)(=O)/N=C2/NC(=O)/C(=C\c3ccccc3)S2)cc1,.,/,.,99,.
O=C(c1ccc(=O)[nH]n1)N1CCN(S(=O)(=O)c2cccc(F)c2)CC1,.,.,.,/,.
CCCOc1ccc(-c2csc(N)n2)cc1[N+](=O)[O-],.,.,.,99,.
COC(=O)C1=CN(Cc2ccc(F)cc2)C=C(C(=O)OC)C1c1cc(OC)c(OC)c(OC)c1,.,.,.,.,.
CC(=O)NCCc1nc2ccccc2[nH]1,.,.,/,/,.
Nc1ccc2ncccc2c1N,.,.,.,/,.
C=CCNC(=O)c1onc(CSc2ccc(OC)cc2)c1C(=O)O,.,.,.,.,.
CCCCOc1ccc(Br)cc1CSC(=N)N,.,.,.,/,.
c1ccc2c(NC3=NCCCCS3)cccc2c1,/,/,33.8,.,.
O=C(O)CS(=O)CC(=O)NCc1cccc(C(F)(F)F)c1 (centres undefined),.,.,.,.,.
O=C(N[C@@H](Cc1ccccc1)C(=O)N1CCC2(CC1)NCCc1[nH]cnc12)c1cccc(F)c1,.,.,.,.,.
Oc1ccccc1/C=N/Nc1nn[nH]n1,.,.,.,.,.
S=c1[nH]nc(-c2ccco2)n1/N=C/C=C/c1ccco1,.,.,.,.,.
COCCn1c(SCC(=O)c2ccccc2)nc2c(c1=O)SCC2,.,.,.,94,.
CC(C)c1ccc(N2C(=O)C(Cl)=C(N3CCOCC3)C2=O)cc1,.,.,/,.,.
SMILES,CAL PDZ FP-1,Dyrk1A ADPGlo,CAL PDZ FP-2,ALR H2O2 inh,Rtt109 Vps75
COC(=O)CN1C(=O)[C@H]2[C@@H](c3ccc(C)o3)N3C(=O)CN(CC4CC4)C(=O)[C@@]3(C)[C@H]2C1=O,.,.,.,.,.
CC(C)CSc1nnc(N)s1,.,.,57.5,.,.
CCCn1cnc2cc(NCc3ccccc3O)ccc21,.,.,.,99,.
COc1ccc2nc(NC(=O)CSc3ccccc3)sc2c1,.,.,.,.,.
COC(=O)CCN(c1ccccc1)S(=O)(=O)c1cc(-c2cc(C)no2)ccc1C,.,.,.,.,.
CCn1c(SCc2ccc(F)cc2)nc2c(c1=O)SCC2,.,/,.,.,.
COc1ccc(NS(=O)(=O)c2cc(NC(=O)Cc3n[nH]c(=O)c4ccccc34)ccc2OC)cc1,.,.,51,/,.
COC(=O)c1ccc2c(=O)n(Cc3ccco3)c(SCC(=O)Nc3ccc(C)c(Cl)c3)nc2c1,.,.,/,100,.
Cc1cc(C(=O)Nc2sc3c(c2C#N)CCCC3)no1,.,.,.,97,.
CC(C)c1nc(SCC(=O)Nc2ccc(C(=O)O)cc2)c2c3c(sc2n1)CCCC3,.,.,/,99.2,.
